Screens (PubChem BioAssay)
In the library only some 2.4% were active in any assay of this set; here they are far more common.
NPY-Y1 PAM-ag – NPY-Y1 receptor potentiators or agonists, primary screen, cell-based | Neuropeptide Y receptor type 1 (Homo sapiens), P25929 | activation, % at 3.6 µM | NPY-Y1 expressing cells, potentiator/agonist activation | actives 0.37% (n = 220,000); in the data active = activation above about 33%, passing the limit was not always enough;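 note: cells stimulated with NPY at EC10 then isoproterenol at EC100; 0% = low agonist plus stimulus and 100% = saturating agonist plus stimulus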
S1P4 antag – S1P4 receptor antagonists, primary screen, cell-based; Sphingosine 1-phosphate receptor 4 (Homo sapiens), O95977; S1P4-expressing cells, antagonist mode, reporter read-out; inhibition, % at 4.98 µM; actives 0.26% (n = 220,000); in the data active = inhibition above about 29%;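 note: 0% = wells stimulated with agonist and 100% = vehicle wells without agonist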
Target sequence (O95977 whole entry, looked up): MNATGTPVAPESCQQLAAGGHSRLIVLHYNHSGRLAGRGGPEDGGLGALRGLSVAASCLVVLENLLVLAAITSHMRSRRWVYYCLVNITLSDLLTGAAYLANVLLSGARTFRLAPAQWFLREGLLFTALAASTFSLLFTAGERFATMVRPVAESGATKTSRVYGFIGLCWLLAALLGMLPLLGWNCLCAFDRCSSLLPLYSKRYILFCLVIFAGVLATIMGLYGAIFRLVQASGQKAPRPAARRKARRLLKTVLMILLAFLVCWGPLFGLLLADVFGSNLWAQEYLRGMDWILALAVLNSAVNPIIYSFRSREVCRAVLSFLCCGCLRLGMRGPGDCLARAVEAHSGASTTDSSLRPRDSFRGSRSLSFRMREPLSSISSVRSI
NPY-Y1 antag – NPY-Y1 receptor antagonists, primary screen, cell-based; HEK293-CNG Y1 cells, membrane potential fluorescence; NPY at EC95, then isoproterenol; inhibition, % at 3.6 µM; actives 1% (n = 200,000);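 active = inhibition above the campaign mean inhibition of all tested compounds plus 3 SD, cut at about 20% in these data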;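 note: 0% = DMSO wells given NPY plus isoproterenol and 100% = isoproterenol alone without NPY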
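Material: HEK293 Y1/CNG channel cell line | Also added: NPY (25 nM), isoproterenol (1 µM), Ro 20-1724 (25 µM) | Compound: One concentration, 3.6 µM, in 0.4% DMSO | Schedule: 3 h dye uptake, 1 h room-temperature compound, 45 min post-isoproterenol | Signal: Membrane-potential fluorescent dye readout | Read-out: % inhibition of NPY effect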
S1P4 agonist – S1P4 receptor agonists, primary screen, cell-based; activation, % at 4.98 µM; Sphingosine 1-phosphate receptor 4 (Homo sapiens), O95977; AID 1509, 2009; S1P4-expressing cell line, agonist reporter assay; actives 0.35% (n = 220,000); in the data active = activation above about 11%;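 note: 0% = DMSO vehicle and 100% = reference agonist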
NPY Y2 blocker – NPY-Y2 receptor antagonists, primary screen, cell-based | Neuropeptide Y receptor type 2 (Homo sapiens), P49146 | NPY-Y2 expressing cells, antagonist mode | inhibition, % at 2.7 µM | actives 0.99% (n = 140,000) | AID 793, 2007; in the data active = inhibition above about 17%;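 note: 0% = vehicle with agonist challenge and 100% = reference antagonist with challenge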
Target sequence (P49146 whole entry, looked up): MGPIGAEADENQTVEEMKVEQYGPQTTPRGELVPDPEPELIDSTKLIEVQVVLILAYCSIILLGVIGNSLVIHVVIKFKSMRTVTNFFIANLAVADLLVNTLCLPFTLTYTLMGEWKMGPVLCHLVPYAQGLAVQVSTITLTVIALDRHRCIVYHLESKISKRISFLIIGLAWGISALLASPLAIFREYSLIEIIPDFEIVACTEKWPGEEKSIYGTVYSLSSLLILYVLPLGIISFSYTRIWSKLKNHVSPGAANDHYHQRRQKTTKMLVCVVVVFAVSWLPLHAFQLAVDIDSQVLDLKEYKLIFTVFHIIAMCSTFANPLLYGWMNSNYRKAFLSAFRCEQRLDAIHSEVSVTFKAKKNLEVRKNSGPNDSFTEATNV
NPY-Y2 PAM-ag – NPY-Y2 potentiators or agonists, primary screen, cell-based; Neuropeptide Y receptor type 2 (Homo sapiens), P49146; cells expressing NPY-Y2, potentiator/agonist read-out; activation, % at 3.6 µM; actives 0.45% (n = 220,000); in the data active = activation above about 27%;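 note: cells stimulated with NPY near EC25 plus isoproterenol at EC100; 0% = vehicle plus submaximal agonist and 100% = vehicle plus saturating agonist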
NPY-Y2 pot conf – NPY-Y2 potentiators or agonists, confirmation, cell-based. shares compounds with NPY-Y2 PAM-ag. actives 20% (n = 450). AID 1539, 2009. activation, % at 3.6 µM. cell-based NPY-Y2 potentiator/agonist assay; in the data active = activation above about 33%
NPY-Y1 counter – NPY-Y1 potentiators or agonists, counter-screen for NPY-Y2 potentiator project, cell-based, fluorescence; Y1 HEK293-CNG cells, membrane potential fluorescence; shares compounds with NPY-Y2 PAM-ag; AID 1651, 2009; activation, % at 3.6 µM; actives 20% (n = 450); in the data active = activation above about 45%;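 note: cells stimulated with submaximal NPY then isoproterenol with phosphodiesterase inhibitor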
NPY-Y1 ag 2 – NPY-Y1 direct agonists, selectivity assay for NPY-Y2 potentiator project, cell-based, fluorescence; activation, % at 3.6 µM; shares compounds with NPY-Y2 PAM-ag; actives 37% (n = 450); AID 1702, 2009; HEK293 Y1-CNGC, membrane potential fluorescence, agonism;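 active = activation above the mean of DMSO-only control wells plus 3 SD, cut at about 18% in these data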;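 note: cells stimulated with 1 µM isoproterenol plus the PDE inhibitor Ro 20-1724; 0% = isoproterenol with DMSO and no NPY and 100% = 40 nM NPY; Y1 agonists lower the membrane potential dye signal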
CNGC inh – CNGC cAMP sensor activity inhibitors, counter-screen for NPY-Y2 potentiator project, cell-based, HEK293-CNG parental, membrane potential fluorescence | shares compounds with NPY-Y2 PAM-ag | isoproterenol cAMP | inhibition, % at 3.6 µM | actives 32% (n = 450);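 active = inhibition above the control-well mean plus 3 SD of those wells, cut at about 22% in these data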;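 note: 0% = DMSO with isoproterenol and 100% = DMSO without isoproterenol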
NPY-Y2 ag 2 – NPY-Y2 direct agonists, counter-screen for NPY-Y2 potentiator project, cell-based, fluorescence. shares compounds with NPY-Y2 PAM-ag. HEK293 Y2/CNGC cells, membrane potential fluorescence, agonist mode. activation, % at 3.6 µM. actives 56% (n = 450). AID 1710, 2009;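 active = activation above the mean of solvent-only control wells plus 3 SD, cut at about 10% in these data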;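 note: cells stimulated by isoproterenol with no NPY added so direct agonism is tested; 0% = DMSO with isoproterenol alone and 100% = NPY at EC100 plus isoproterenol; agonism lowers probe fluorescence through less cAMP and CNG channel opening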
* = called active by the depositor; . = no result given.

SMILES | NPY-Y1 PAM-ag | S1P4 antag | NPY-Y1 antag | S1P4 agonist | NPY Y2 blocker | NPY-Y2 PAM-ag | NPY-Y2 pot conf | NPY-Y1 counter | NPY-Y1 ag 2 | CNGC inh | NPY-Y2 ag 2
COc1cccc(NC(=O)CN2C(=O)NC(C)(CC(C)C)C2=O)c1 (centres undefined) | 9.8 | -7.6 | -4.9 | 2.4 | . | 0.8 | . | . | . | . | .
COCCNC(=O)CN1C(=O)CSc2cc(S(=O)(=O)N3CCCCCC3)ccc21 | -10.6 | -5.7 | 1.3 | -6.7 | 0.6 | 97.2* | -1.9 | -9.6 | -13.5 | -0.2 | -7.5
OC1(c2ccc(F)cc2)CSC(=Nc2cccnc2)N1Cc1ccco1 (centres undefined) | 25.6 | -4.0 | -10.7 | 0.7 | . | 33.5* | 6.7 | 19.2 | 5.4 | -1.9 | 7.5
COc1ccc(NC(=O)C(=S)NC2CCCCC2)cc1 | 24.4 | 10.1 | 1.9 | 1.9 | . | 31.4* | 11.0 | 19.9 | 15.1 | -12.0 | -7.8
S=C(Nc1ccc(Nc2ccccc2)cc1)Nc1ccccn1 | 30.0 | -4.3 | -12.3 | -0.6 | . | 33.1* | 18.6 | 3.3 | 10.2 | 3.8 | 13.6*
Cc1cc(C)cc(NC(=S)N2CCC(N(C)CC3CCCO3)CC2)c1 (centres undefined) | 11.5 | 3.6 | -2.1 | 1.5 | . | 30.8* | 7.2 | 2.7 | -3.3 | 5.4 | 9.7
COC(=O)c1ccccc1NC(=O)/C=C/c1ccco1 | 26.0 | -9.8 | -7.5 | 1.6 | -3.1 | 32.8* | 41.1* | 50.3* | 56.2* | 35.3* | 47.9*
O=C(Nc1ccccc1)OC1CCC2CC1CCC2OC(=O)Nc1ccccc1 (centres undefined) | 40.2 | -10.6 | 5.2 | 0.2 | 13.5 | 30.8* | 51.1* | 71.5* | 54.8* | 38.1* | 66.5*
Cc1nnc(N/N=C/C(C)c2ccccc2)[nH]c1=O (centres undefined) | 3.6 | 17.8 | . | 0.2 | . | 2.2 | . | . | . | . | .
COc1ccc(C2C(Oc3ccccc3)C(=O)N2c2ccc(C)c(C)c2)cc1OC (centres undefined) | -10.9 | -3.0 | 15.4 | -0.5 | 15.3 | -0.7 | . | . | . | . | .
COCCCNC(=O)c1c[nH]c2ccc(S(=O)(=O)N3CCc4ccccc43)cc2c1=O | 12.4 | -28.2 | -0.2 | 0.0 | . | 32.7* | 13.5 | 7.9 | -3.1 | 1.1 | 12.7*
O=C(CSc1nc2ccccc2c(=O)n1CCCO)NCc1ccccc1 | -8.5 | -3.2 | -0.3 | 0.0 | 3.9 | -6.8 | . | . | . | . | .
S=C1NCN(CCc2ccccc2)CN1 | 5.5 | 11.0 | . | 1.3 | . | 72.7* | -1.1 | -3.2 | -4.6 | 2.8 | 5.2
Cc1ccc(NC(=O)Cc2nnc(N)s2)cc1 | -0.5 | 6.5 | . | -1.1 | . | -17.3 | . | . | . | . | .
CN(O)/C=C1\C(=O)Nc2ccccc21 | -3.1 | 5.8 | 4.4 | -1.0 | 2.3 | 10.1 | . | . | . | . | .
COc1ccc(OC)c(CC(NC(C)=O)C(=O)NC2CCN(c3cc(C)nc4ncnn34)CC2)c1 (centres undefined) | 3.9 | -1.3 | -1.3 | 1.8 | . | 6.8 | . | . | . | . | .
CCC(NC(C)C)C(O)c1ccc(O)c(O)c1 (centres undefined) | 61.1 | -9.3 | -3.5 | 0.3 | 0.4 | 64.9* | 52.7* | 50.6* | 67.5* | 52.9* | 40.7*
CC(=O)CCn1cc([N+](=O)[O-])nc1C | -4.8 | -0.4 | . | 0.1 | . | 10.0 | . | . | . | . | .
Cc1cc(C(=O)CSc2nc3ccccc3o2)c(C)n1CC1CCCO1 (centres undefined) | -8.3 | -10.6 | 5.3 | 2.2 | 3.4 | -7.4 | . | . | . | . | .
CCCN1Cc2cccc(C(=O)N3CCN(c4ccccc4)CC3)c2C1=O | 3.5 | -3.4 | 1.8 | 1.1 | 2.5 | 38.0* | -5.3 | 5.1 | -15.4 | -3.7 | 9.0
Cn1nc(C(=O)OCC(=O)NC2CCS(=O)(=O)C2)c2ccccc2c1=O (centres undefined) | 6.4 | -16.8 | 2.0 | -0.9 | . | -4.6 | . | . | . | . | .
CC(C)C[C@H](NC(=O)c1nc[nH]c1C(=O)NCc1ccccc1)C(=O)OC(C)(C)C | -11.7 | 11.3 | 1.1 | 0.8 | . | 6.0 | . | . | . | . | .
O=C(C1CCN(S(=O)(=O)c2ccccc2[N+](=O)[O-])CC1)N1CCOCC1 | 10.4 | -0.1 | -1.2 | 0.9 | . | 7.2 | . | . | . | . | .
CC(C)C(O)(C#CCN1CCCC1)c1ccccc1 (centres undefined) | 4.9 | -14.9 | 3.7 | 0.0 | -0.4 | 101.9* | -6.5 | -11.1 | -5.8 | -3.8 | 0.9
Cn1cnc2c(N/N=C/c3cccs3)ncnc21 | 0.3 | 9.9 | . | -0.5 | . | 63.8* | -9.0 | -2.6 | -4.8 | -9.9 | -2.1
SMILES | NPY-Y1 PAM-ag | S1P4 antag | NPY-Y1 antag | S1P4 agonist | NPY Y2 blocker | NPY-Y2 PAM-ag | NPY-Y2 pot conf | NPY-Y1 counter | NPY-Y1 ag 2 | CNGC inh | NPY-Y2 ag 2
O=C(Cn1cnc([N+](=O)[O-])c1)Nc1cc(Oc2ccc(Cl)cc2Cl)cc([N+](=O)[O-])c1 | 22.3 | 5.3 | -4.8 | -0.1 | -6.0 | 34.3* | 35.2* | 37.9 | 30.6* | 40.2* | 51.5*
CCOC(=O)N1CCC(NS(=O)(=O)c2ccc(C#N)cc2)CC1 | -5.4 | 5.1 | . | -1.8 | . | -14.1 | . | . | . | . | .
COc1ccc2ccccc2c1CNC(=O)CC1C(=O)NCCN1CC(C)(C)C (centres undefined) | 13.8 | 0.4 | . | 1.7 | . | 3.9 | . | . | . | . | .
CCc1cccc(NC(=O)c2cc(OC)c(OC)c(OC)c2)c1 | -9.6 | 6.8 | 2.9 | -1.8 | . | 61.5* | -6.8 | -8.4 | -20.4 | -1.6 | -1.3
OC1(c2ccc(OC(F)F)cc2)CSC(=Nc2cccnc2)N1Cc1ccco1 (centres undefined) | 29.2 | -6.8 | -3.8 | -1.0 | . | 35.4* | 12.7 | 22.4 | 8.8 | 9.3 | 12.6*
COc1cc(OC)c(NC(=O)CCNS(=O)(=O)c2cc(Br)cnc2N)cc1Cl | 20.3 | 0.5 | -4.2 | 0.5 | -2.6 | 48.0* | 9.4 | 22.2 | 13.9 | 14.2 | 5.1
